Compound activity: PubChem BioAssay, several laboratories
Compounds with a hit are over-represented: about 3.7% of the library has one in this group of screens.
GAA850 FXN act: frataxin GAA850 promoter activation. actives 0.56% (n = 360,000). activation, % at 6 µM. HEK293 lucGAA850 FXN promoter luciferase reporter, 24 h; percent of 10 µM SAHA response. AID 540364;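 active means activation above the average of all compounds screened plus 3 SD, cutoff fixed separately per campaign, cut at about 7.5% in these data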;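 further: 0% = DMSO wells and 100% = 10 µM SAHA wells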
GASC-1 inh: inhibitors of human GASC-1 (JMJD2C) demethylase. Q9H3R0. GST-JMJD2C(1-420) H3K9me3 demethylation, DELFIA europium. inhibition, % at 2.35 µM. actives 0.069% (n = 330,000). AID 2099;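 active means more than half of a compound's replicate wells show inhibition beyond 50%, single wells judged on their own value; inconclusive means some, but no more than half, of replicates pass 50% inhibition; inactive means no replicate passes 50% inhibition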;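 further: signal counts dimethyl H3K9 product captured on neutravidin plate; 0% = median of DMSO wells and 100% = 0.3 times that DMSO median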
SR-BI DiI inh: inhibitors of mouse SR-BI mediated HDL lipid uptake. Q61009. ldlA[mSR-BI] CHO cells, DiI-HDL uptake fluorescence, 3 h. inhibition, % at 12.5 µM. actives 0.96% (n = 320,000). AID 488896;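 active means mean replicate inhibition of at least 70% and a set share of replicates each scoring 70 or more; inconclusive means meets just one of the two criteria; inactive means fails both criteria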;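 further: 0% = median of neutral control wells and 100% = median of positive control wells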
SR-BI DiI-HDL act: enhances SR-BI lipid uptake from DiI-HDL | activation, % at 12.5 µM | actives 0.096% (n = 320,000) | AID 504775 | CHO ldlA[mSR-BI] cells, DiI-HDL uptake fluorescence, 3 h; 100 = double the neutral-control signal;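 active means mean replicate activation of at least 60% and every replicate at or above 60%; inconclusive means mean or all-replicate condition met, but not both; inactive means mean below 60% and not all replicates reaching 60%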;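 further: 0% = median plate neutral-control signal and 100% = twice that signal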
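System: LDL receptor-deficient CHO ldlA cells overexpressing murine SR-BI | Timing: 3 h uptake period with compound, 37 °C | Medium: HEPES-buffered (25 mM, pH 7.4) F12 plus 0.5% BSA | Dosing: Single-point compound dose | Signal: Bottom-read fluorescence, 550/595 nm | Read-out: Retained DiI signal reflecting DiI-HDL uptake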
AHR activator: activators of human aryl hydrocarbon receptor; actives 2.5% (n = 320,000); P35869; activation, % at 5 µM; AHR-responsive luciferase reporter cells, luminescence; AID 2796; in the data active means activation above about 47%;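 further: 0% = vehicle wells and 100% = reference agonist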
Target sequence (P35869 whole entry, looked up): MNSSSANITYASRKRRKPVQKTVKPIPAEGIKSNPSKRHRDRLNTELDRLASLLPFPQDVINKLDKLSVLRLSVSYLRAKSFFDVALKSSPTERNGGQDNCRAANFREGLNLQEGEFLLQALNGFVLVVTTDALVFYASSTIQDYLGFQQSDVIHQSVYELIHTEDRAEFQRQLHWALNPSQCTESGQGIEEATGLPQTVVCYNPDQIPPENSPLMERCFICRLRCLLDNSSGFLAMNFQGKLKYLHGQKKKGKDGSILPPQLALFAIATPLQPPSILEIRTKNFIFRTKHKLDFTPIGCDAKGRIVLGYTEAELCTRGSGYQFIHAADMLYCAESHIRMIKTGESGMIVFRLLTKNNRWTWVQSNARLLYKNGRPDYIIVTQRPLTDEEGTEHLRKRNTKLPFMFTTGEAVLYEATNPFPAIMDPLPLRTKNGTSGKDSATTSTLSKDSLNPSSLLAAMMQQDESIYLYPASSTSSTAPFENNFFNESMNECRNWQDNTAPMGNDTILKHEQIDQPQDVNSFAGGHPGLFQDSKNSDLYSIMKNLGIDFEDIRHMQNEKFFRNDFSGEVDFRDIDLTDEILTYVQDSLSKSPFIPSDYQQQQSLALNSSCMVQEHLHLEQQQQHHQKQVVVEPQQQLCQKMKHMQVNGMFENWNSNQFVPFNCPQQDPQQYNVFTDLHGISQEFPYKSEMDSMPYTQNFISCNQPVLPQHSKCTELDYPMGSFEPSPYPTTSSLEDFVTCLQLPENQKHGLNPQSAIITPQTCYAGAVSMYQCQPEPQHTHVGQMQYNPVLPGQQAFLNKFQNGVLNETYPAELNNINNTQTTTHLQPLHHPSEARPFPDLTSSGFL
AHR act confirm: confirmation of human aryl hydrocarbon receptor activators; human cells, AHR-responsive luciferase reporter, luminescence; actives 87% (n = 2,300); shares compounds with AHR activator; AID 2845; activation, % at 9 µM; in the data active means activation above about 49%;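 further: HepG2 hepatoma cells carrying a DRE-driven firefly luciferase reporter; 0% = vehicle wells and 100% = reference agonist wells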
PXR counter: PXR activation, counter-screen for AHR activators | shares compounds with AHR activator | cell-based PXR reporter, luciferase luminescence | activation, % at 11.6 µM | actives 88% (n = 2,300); in the data active means activation above about 11%;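 further: human hepatoma DPX-2 cells expressing full-length human PXR; 0% = DMSO and 100% = reference agonist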
Starred values were filed as active, the others as inactive; ? = inconclusive; nt = no result shown.

SMILES | GAA850 FXN act | GASC-1 inh | SR-BI DiI inh | SR-BI DiI-HDL act | AHR activator | others
Cc1nc(-c2cccnc2)sc1C(=O)Nc1ccc(C(F)(F)F)cc1 | 1 | 0 | -12 | 12 | 95* | AHR act confirm=61*;PXR counter=10*
Nc1ccccc1Nc1nc2ccccc2[nH]1 | -1 | 2 | nt | nt | 95* | AHR act confirm=2;PXR counter=9
CCc1cc(/C(Cc2ccc3ccccc3n2)=N\O)c(O)cc1O | -1 | -31 | -12 | 12 | 88* | AHR act confirm=55*
N=c1n(N)c2ccccc2n1CC(=O)c1ccc(Br)cc1 | 3 | 7 | -32 | 32 | 83* | AHR act confirm=86*;PXR counter=10
O=C(Nc1ccccc1C(=O)N/N=C/c1ccco1)c1ccc(F)cc1 | 0 | -10 | 3 | -3 | 200* | AHR act confirm=111*;PXR counter=12*
Cn1c(CNc2ccc(Cl)cc2)nnc1SCc1ccccc1 | 2 | 4 | 5 | -5 | 101* | AHR act confirm=44;PXR counter=141*
CCOC(=O)c1[nH]c2ccccc2c1NC(=O)c1ccco1 | -2 | 2 | 21 | -21 | 40
C/C(=N\Nc1nc(C)cc(-c2ccccc2)n1)c1ccc(C)o1 | 0 | 9 | 7 | -7 | 47*
CCCCNC(=O)CC1Nc2ccccc2NC1=O (stereo not drawn) | 1 | -2 | nt | nt | 86* | AHR act confirm=52*;PXR counter=58*
COc1ccc(/C=N/Nc2cc(C)nc3ccccc23)cc1 | 0 | -2 | 15 | -15 | 120* | AHR act confirm=50*
CCCNC(=O)C1(C)CCCN(C(=O)c2cccnc2Oc2ccccc2)C1 (stereo not drawn) | 0 | nt | nt | nt | nt
Clc1ccccc1N=C1NN=C(c2cccs2)CS1 | 6 | -5 | 2 | -2 | 139* | AHR act confirm=130*;PXR counter=36*
CCOc1ccc2oc(C(=O)Nc3ccc4c(c3)OCO4)c(C)c2c1 | 4 | 20 | 5 | -5 | 83* | AHR act confirm=38;PXR counter=25*
CCOC(=O)CSc1ccc(C(=O)Nc2ccc(OC)cc2)cn1 | 4 | 2 | 1 | -1 | 57*
CCN1CCN(c2ncnc3sc(C(=O)Nc4ccccc4F)c(C)c23)CC1 | 0 | 5 | 28 | -28 | 128* | AHR act confirm=75*;PXR counter=23*
CNC(=S)N1N=C2c3ccccc3CCC2C1c1ccccc1Cl (stereo not drawn) | 0 | -10 | 1 | -1 | 3
CCOc1ccc(Cl)cc1-c1cc(C(=O)Nc2ccc(OC)nc2)[nH]n1 | 1 | nt | nt | nt | nt
Cc1cccc2sc(NC(=O)C3c4ccccc4Oc4ccccc43)nc12 | 0 | 10 | 53 | -53 | 2
CC1CCCC(C)N1C(=O)COC(=O)c1ccc(S(=O)(=O)N(C)c2ccccc2)cc1 (stereo not drawn) | 1 | -9 | 1 | -1 | 0
Nc1cc(-c2ccc(Br)cc2)[nH]n1 | 0 | 0 | nt | nt | 84* | AHR act confirm=132*;PXR counter=11*
Nc1nc2ccc(C(=O)Nc3ccccc3)cc2s1 | 5 | -5 | 5 | -5 | 100* | AHR act confirm=137*;PXR counter=48*
COc1cccc(C(=O)Nc2ccc3[nH]ncc3c2)c1OC | 1 | 2 | nt | nt | 92* | AHR act confirm=68*;PXR counter=12*
Cc1cccc(N(CC(=O)NC(C)C)C(=O)c2ccc(N3CCCC3)nc2)c1 | 2 | -7 | -5 | 5 | -2
COc1ccc(C(=O)N2CCCC(C(=O)N3CCN(c4ccccc4)CC3)C2)cc1 (stereo not drawn) | 2 | 3 | -7 | 7 | -2
COc1ccc(NC(=O)COC(=O)c2cccn2C)cc1S(=O)(=O)N1CCCCC1 | 0 | 1 | 14 | -14 | 0
SMILES | GAA850 FXN act | GASC-1 inh | SR-BI DiI inh | SR-BI DiI-HDL act | AHR activator | others
N/C(=N\c1nc2ccccc2o1)NC(=O)c1ccccc1 | 1 | -15 | 20 | -20 | 184* | AHR act confirm=180*;PXR counter=94*
N#Cc1ccc(/C=N/NC(=O)CCc2ccc(S(=O)(=O)N3CCOCC3)cc2)cc1 | 4 | -10 | -2 | 2 | 1
CCOC(=O)/C=c1/s/c(=C\c2c(OC)ccc3ccccc23)c(=O)n1CC(=O)NCC1CCCO1 (stereo not drawn) | -6 | nt | -286 | ? | nt
CCCCCCSc1cc(-c2nc3cc(C)ccn3c2NC2CCCCC2)ccc1OC | 1 | 0 | 4 | -4 | 6
O=C(O)[C@@H]1CC(O)CN1C(=O)CCc1c[nH]c2ccccc12 (stereo partly drawn) | 0 | -5 | 2 | -2 | nt
COc1ccc(S(=O)(=O)N2CCCC2)cc1C(=O)O | 1 | -15 | 5 | -5 | -2
C=CCSc1nnc2nc3[nH]c4c(C)cccc4c3nn12 | 3 | -15 | -11 | 11 | 105* | AHR act confirm=143*;PXR counter=38*
COC(=O)Cn1c(=NC(=O)c2ccc(OC)cc2)sc2cc(OC)ccc21 | 1 | -1 | 71* | -71 | 1
C/C(=N\Nc1cccc2cccnc12)c1ccc(N)cc1 | 4 | 14 | 14 | -14 | 29
COc1cc2c(cc1NC(=O)c1ccc3c(c1)OCO3)oc1ccccc12 | 2 | 1 | 31 | -31 | 99* | AHR act confirm=119*;PXR counter=24*
Cc1cccc(C)c1OCc1cc(C(=O)N2CCN(c3ccc(F)cc3)CC2)no1 | 4 | -4 | 16 | -16 | 16
COc1cccc(NC(=O)N2CCCC(C(=O)NC3CCCCC3C)C2)c1 (stereo not drawn) | 0 | -5 | -7 | 7 | 2
CNc1nc(N)c([N+](=O)[O-])c(Nc2ccccc2OC)n1 | 2 | 130 | 19 | -19 | 107* | AHR act confirm=93*;PXR counter=18*
COc1ccc(OC)c(Nc2nc(NCCO)c3ccccc3n2)c1 | 0 | -2 | 17 | -17 | 88* | AHR act confirm=85*;PXR counter=35*
Cc1ccc(C(=O)c2c3ccc([N+](=O)[O-])cc3[n+]([O-])n2CCC(N)=O)cc1 | nt | -11 | 8 | -8 | 4
N=c1n(CCN2CCOCC2)c2ccccc2n1CC(=O)c1cccc([N+](=O)[O-])c1 | 1 | 3 | 77* | -77 | 134* | AHR act confirm=148*;PXR counter=87*
CC(C)Cc1nc(N2CCC(C(N)=O)CC2)c2nnn(Cc3ccccc3)c2n1 | -1 | 12 | -9 | 9 | 0
Cc1ccc(NC(=O)CCNC(=O)c2ccc([N+](=O)[O-])cc2)cc1C | 0 | -4 | -9 | 9 | nt
COCCCNc1nc(-c2ccncc2)nc2ccccc12 | 3 | 10 | 75* | -75 | 88* | AHR act confirm=103*;PXR counter=56*
O=C(Nc1ccccc1C(=O)N/N=C/c1ccco1)c1ccc(Cl)cc1 | 1 | -3 | 9 | -9 | 87* | AHR act confirm=94*;PXR counter=30*
CSC1=NC(C(Cl)(Cl)Cl)N=C(c2ccccc2)N1 (stereo not drawn) | -7 | -17 | 9 | -9 | 7
COc1ccccc1Nc1nc(NCCO)nc(N)c1[N+](=O)[O-] | -1 | 4 | nt | nt | 97* | AHR act confirm=128*
CCOC(=O)c1[nH]c2ccccc2c1NC(=O)CC(C)C | 0 | 1 | 11 | -11 | 18
COc1ccc(-c2noc(CN(C)C(=O)c3ccc4c(c3)OCO4)n2)cc1 | 2 | 3 | -1 | 1 | 1
CCCN(CCC)CCNC(=O)C1c2ccccc2C(=O)N2CCc3ccccc3C12 (stereo not drawn) | -1 | -15 | nt | nt | 8
CCc1ccc(NC(=O)c2cnc3scc(C)n3c2=O)cc1 | 2 | 9 | -19 | 19 | 63*
CCN1CCN(C(=O)N2CCOCC2)CC1 | 1 | 7 | -42 | 42 | -2
CC(c1ccon1)N(C)Cc1cn[nH]c1-c1ccc(F)cc1F (stereo not drawn) | 2 | 9 | nt | nt | 3
Clc1ccccc1C1Nc2cccc3cccc(c23)N1 | 2 | -2 | -10 | 10 | 7
